In ChEMBL document CHEMBL1128288, “7-Azetidinylquinolones as antibacterial agents. 3. Synthesis, properties and structure-activity relationships of the stereoisomers containing a 7-(3-amino-2-methyl-1-azetidinyl) moiety” (J Med Chem, 1995):
In brackets after ≈: the same amount, converted by molar mass.

How the values were obtained:
Type in all cases: functional
[1] = system: Escherichia coli; test: In vivo efficacy as ED50 against Escherichia coli HM-42 by oral administration in mice.; conditions: Escherichia coli, po; read-out: ED50
Method in brief: (§1)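 Mice, 4 groups of 10, infected intraperitoneally with slightly more than the LD100 of the organism. A single oral dose was given immediately after infection, with four doses (one per group) chosen from in vitro activity. Survival was scored after one week. ED50 (total dose, mg/kg, protecting 50%) was interpolated among group survival rates.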

[2] = system: Morganella morganii; test: In vitro antibacterial activity measured as minimum inhibitory concentration was evaluated on morganella morganii ATCC 8019 (Mm).; conditions: Morganella morganii, ATCC 8019; read-out: MIC
Method in brief: (§2)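 Serial 2-fold agar dilution in Mueller Hinton medium, run side by side with reference quinolones. Inoculum 10^5 cfu/mL; compound range 0.007–16 µg/mL.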

[3] = system: Pseudomonas aeruginosa; test: In vivo efficacy as ED50 against Pseudomonas aeruginosa HS-116 by oral administration in mice.; conditions: Pseudomonas aeruginosa, po; read-out: ED50; method in brief: as §1
[4] = system: Escherichia coli; test: In vitro antibacterial activity measured as minimum inhibitory concentration, was evaluated on Escherichia coli ATCC 23559(Ec).; conditions: Escherichia coli, ATCC 23559; read-out: MIC; method in brief: as §2
[5] = system: Enterococcus faecalis; test: In vitro antibacterial activity measured as minimum inhibitory concentration was evaluated on Streptococcus faecalis ATCC 10541 (Sf).; conditions: Enterococcus faecalis, ATCC 10541; read-out: MIC; method in brief: as §2
[6] = system: Klebsiella pneumoniae; test: In vitro antibacterial activity measured as minimum inhibitory concentration was evaluated on klebsiella pneumoniae ATCC 10031 (Kp).; conditions: Klebsiella pneumoniae, ATCC 10031; read-out: MIC
Method in brief: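 Serial 2-fold agar dilution in Mueller Hinton medium, run side by side with reference quinolones.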

[7] = system: Pseudomonas aeruginosa; test: In vitro antibacterial activity measured as minimum inhibitory concentration was evaluated on Pseudomonas aeruginosa ATCC 10145 (Pa).; conditions: Pseudomonas aeruginosa, ATCC 10145; read-out: MIC; method in brief: as §2
[8] = system: Proteus vulgaris; test: In vitro antibacterial activity measured as minimum inhibitory concentration was evaluated on proteus vulgaris ATCC 8427 (Pv).; conditions: Proteus vulgaris, ATCC 8427; read-out: MIC; method in brief: as §2
[9] = system: Enterobacter cloacae; test: In vitro antibacterial activity measured as minimum inhibitory concentration, was evaluated on Enterobacter cloacae ATCC 23355 (Ecl).; conditions: Enterobacter cloacae, ATCC 23355; read-out: MIC
[10] = system: Staphylococcus aureus; test: In vivo efficacy as ED50 against Staphylococcus aureus HS-93 by oral administration in mice.; conditions: Staphylococcus aureus, po; read-out: ED50; method in brief: as §1
[11] = system: Staphylococcus aureus; test: In vitro antibacterial activity measured as minimum inhibitory concentration was evaluated on Staphylococcus aureus ATCC 25178 (Sa).; conditions: Staphylococcus aureus, ATCC 25178; read-out: MIC; method in brief: as §2
[12] = system: Bacillus cereus; test: In vitro antibacterial activity measured as minimum inhibitory concentration was evaluated on Bacillus cereus ATCC 11778 (Bc).; conditions: Bacillus cereus, ATCC 11778; read-out: MIC; method in brief: as §2
[13] = system: Bacillus subtilis; test: In vitro antibacterial activity measured as minimum inhibitory concentration was evaluated on Bacillus subtilis ATCC 6633(Bs).; conditions: Bacillus subtilis, ATCC 6633; read-out: MIC; method in brief: as §2
[14] = system: Staphylococcus epidermidis; test: In vitro antibacterial activity measured as minimum inhibitory concentration was evaluated on Staphylococcus epidermidis ATCC 155-1 (Se).; conditions: Staphylococcus epidermidis, ATCC 155-1; read-out: MIC; method in brief: as §2

MIC [2] | MIC [4] | MIC [5] | MIC [6] | MIC [7] | MIC [8] | MIC [9] | MIC [11] | MIC [12] | MIC [13] | MIC [14] | Compound | ED50 [1] | ED50 [3] | ED50 [10]
0.12 µg/mL (≈ 0.285 µM) | 0.06 µg/mL (≈ 0.142 µM) | 1 µg/mL (≈ 2.37 µM) | 0.06 µg/mL (≈ 0.142 µM) | 1 µg/mL (≈ 2.37 µM) | 0.5 µg/mL (≈ 1.19 µM) | 0.06 µg/mL (≈ 0.142 µM) | 0.12 µg/mL (≈ 0.285 µM) | 0.12 µg/mL (≈ 0.285 µM) | 0.06 µg/mL (≈ 0.142 µM) | 0.12 µg/mL (≈ 0.285 µM) | CC1C(N)CN1c1c(F)cc2c(=O)c(C(=O)O)cn(-c3ccc(F)cc3F)c2c1F (stereo not given) | 2.3 mg/kg | 61 mg/kg | 10 mg/kg
0.03 µg/mL (≈ 0.082 µM) | 0.015 µg/mL (≈ 0.041 µM) | 0.06 µg/mL (≈ 0.164 µM) | 0.015 µg/mL (≈ 0.041 µM) | – | 0.03 µg/mL (≈ 0.082 µM) | 0.03 µg/mL (≈ 0.082 µM) | 0.03 µg/mL (≈ 0.082 µM) | 0.03 µg/mL (≈ 0.082 µM) | 0.03 µg/mL (≈ 0.082 µM) | 0.03 µg/mL (≈ 0.082 µM) | CC1C(N)CN1c1c(F)cc2c(=O)c(C(=O)O)cn(C3CC3)c2c1Cl (stereo not given) | 2.8 mg/kg | 38 mg/kg | 9.6 mg/kg
8 µg/mL (≈ 23 µM) | 8 µg/mL (≈ 23 µM) | 4 µg/mL (≈ 11.5 µM) | 8 µg/mL (≈ 23 µM) | 32 µg/mL (≈ 92.1 µM) | 8 µg/mL (≈ 23 µM) | 4 µg/mL (≈ 11.5 µM) | 4 µg/mL (≈ 11.5 µM) | 4 µg/mL (≈ 11.5 µM) | 2 µg/mL (≈ 5.76 µM) | 4 µg/mL (≈ 11.5 µM) | CC1COc2c(N3CC(C)(N)C3)c(F)cc3c(=O)c(C(=O)O)cn1c23 (single isomer, unassigned) | – | – | –
0.12 µg/mL (≈ 0.275 µM) | 0.03 µg/mL (≈ 0.0687 µM) | 0.12 µg/mL (≈ 0.275 µM) | 0.25 µg/mL (≈ 0.573 µM) | 0.5 µg/mL (≈ 1.15 µM) | 0.5 µg/mL (≈ 1.15 µM) | 0.12 µg/mL (≈ 0.275 µM) | 0.06 µg/mL (≈ 0.137 µM) | 0.12 µg/mL (≈ 0.275 µM) | 0.03 µg/mL (≈ 0.0687 µM) | 0.12 µg/mL (≈ 0.275 µM) | C[C@@H]1[C@@H](N)CN1c1c(F)c(N)c2c(=O)c(C(=O)O)cn(-c3ccc(F)cc3F)c2c1F | – | – | –
0.06 µg/mL (≈ 0.18 µM) | 0.015 µg/mL (≈ 0.045 µM) | 0.12 µg/mL (≈ 0.36 µM) | 0.015 µg/mL (≈ 0.045 µM) | 0.25 µg/mL (≈ 0.75 µM) | 0.25 µg/mL (≈ 0.75 µM) | 0.015 µg/mL (≈ 0.045 µM) | 0.12 µg/mL (≈ 0.36 µM) | 0.12 µg/mL (≈ 0.36 µM) | 0.06 µg/mL (≈ 0.18 µM) | 0.06 µg/mL (≈ 0.18 µM) | C[C@H]1COc2c(N3CC(N)C3)c(F)cc3c(=O)c(C(=O)O)cn1c23 | – | – | –
0.06 µg/mL (≈ 0.178 µM) | 0.06 µg/mL (≈ 0.178 µM) | 1 µg/mL (≈ 2.96 µM) | – | 1 µg/mL (≈ 2.96 µM) | – | 0.06 µg/mL (≈ 0.178 µM) | – | – | 0.06 µg/mL (≈ 0.178 µM) | – | CCn1cc(C(=O)O)c(=O)c2cc(F)c(N3CC(N)C3C)c(F)c21 (stereo not given) | 4 mg/kg | 56 mg/kg | 5.1 mg/kg
0.06 µg/mL (≈ 0.166 µM) | 0.015 µg/mL (≈ 0.0415 µM) | 0.5 µg/mL (≈ 1.38 µM) | 0.015 µg/mL (≈ 0.0415 µM) | 1 µg/mL (≈ 2.77 µM) | 0.5 µg/mL (≈ 1.38 µM) | 0.06 µg/mL (≈ 0.166 µM) | 0.12 µg/mL (≈ 0.332 µM) | 0.12 µg/mL (≈ 0.332 µM) | 0.06 µg/mL (≈ 0.166 µM) | 0.12 µg/mL (≈ 0.332 µM) | CNC1(C)CN(c2c(F)cc3c(=O)c(C(=O)O)cn4c3c2OC[C@@H]4C)C1 | – | – | –
– | 0.06 µg/mL (≈ 0.149 µM) | 1 µg/mL (≈ 2.48 µM) | – | 2 µg/mL (≈ 4.96 µM) | 0.5 µg/mL (≈ 1.24 µM) | – | – | – | 0.03 µg/mL (≈ 0.0744 µM) | – | CC1C(N)CN1c1cc2c(cc1F)c(=O)c(C(=O)O)cn2-c1ccc(F)cc1F (stereo not given) | 6 mg/kg | 78 mg/kg | 8.1 mg/kg
0.12 µg/mL (≈ 0.346 µM) | 0.12 µg/mL (≈ 0.346 µM) | 0.12 µg/mL (≈ 0.346 µM) | 0.12 µg/mL (≈ 0.346 µM) | 0.5 µg/mL (≈ 1.44 µM) | 0.25 µg/mL (≈ 0.722 µM) | 0.12 µg/mL (≈ 0.346 µM) | 0.12 µg/mL (≈ 0.346 µM) | 0.25 µg/mL (≈ 0.722 µM) | 0.25 µg/mL (≈ 0.722 µM) | 0.12 µg/mL (≈ 0.346 µM) | Cc1c(F)c(N2C[C@H](N)[C@H]2C)nc2c1c(=O)c(C(=O)O)cn2C1CC1 | – | – | –
0.25 µg/mL (≈ 0.716 µM) | 0.25 µg/mL (≈ 0.716 µM) | 2 µg/mL (≈ 5.73 µM) | 0.25 µg/mL (≈ 0.716 µM) | 2 µg/mL (≈ 5.73 µM) | 1 µg/mL (≈ 2.86 µM) | 0.25 µg/mL (≈ 0.716 µM) | 0.25 µg/mL (≈ 0.716 µM) | 0.25 µg/mL (≈ 0.716 µM) | 0.25 µg/mL (≈ 0.716 µM) | 1 µg/mL (≈ 2.86 µM) | C[C@H]1[C@@H](N)CN1c1c(F)cc2c(=O)c(C(=O)O)cn(C3CC3)c2c1F | – | – | –
